# Laboratory results from ChEMBL document CHEMBL3792346, “Thiazolino 2-Pyridone Amide Inhibitors of Chlamydia trachomatis Infectivity” (J Med Chem, 2016).
# Assays:
# [1] = Cytotoxicity against human HeLa cells assessed as cell viability at 25 uM after 48 hrs by resazurin assay relative to control; format: cell-based; conditions: read-out: Activity
# Method in brief: (§1)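 Uninfected HeLa seeded in RPMI, next day switched to colorless DMEM with 10% FBS, 2 mM glutamine; compounds added in triplicate, 48 h at 37 °C; resazurin added, 3 h at 37 °C dark; fluorescence ex 535/em 595 nm; cell-free wells with compound check direct resazurin reduction; mean of three experiments in triplicate, SD over nine replicates.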
# Chlamydia trachomatis [2] = assay: Antimicrobial activity against Chlamydia trachomatis serovar LGV-L2 infected in human HeLa cells assessed as concentration require to reduce relative inclusion forming units by 95% after 48 hrs; format: functional
# Method in brief: (§2)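 HeLa cells infected with LGV-L2 at MOI 0.1-0.5; compounds added at 1 hpi, tested at 2.5 µM then 5 or 10 µM or 1, 0.5, 0.25, 0.1 µM; after ~48 h, osmotic lysis, SPG restored, 10-fold dilutions reinfect fresh HeLa; IFUs counted by automated imaging versus DMSO; Reinfect95 = lowest concentration consistently giving 95% IFU reduction; ≥2 experiments in triplicate.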
# Chlamydia trachomatis [3] = assay: Antimicrobial activity against Chlamydia trachomatis serovar LGV-L2 infected in human HeLa cells assessed as decrease in relative inclusion forming units measured 44 to 48 hrs post infection by DAPI staining-based assay; format: functional, organism-based
# Method in brief: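 HeLa229 cells infected with serovar LGV-L2 at MOI 0.3; compounds in DMSO added at 1 hpi as 8-step halving dilutions from 2 to 0.0156 µM; after 44-48 h, osmotic lysis with cold water, SPG restored, lysate 10-fold serially diluted onto fresh HeLa; after 44-48 h, methanol-fixed, anti-Chlamydia/FITC stained, IFUs counted by automated scanner relative to DMSO; EC50 by nonlinear regression, ≥3 independent experiments.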
# [4] = Cytotoxicity against human HeLa cells assessed as cell viability at 10 uM after 48 hrs by resazurin assay relative to control; format: cell-based; conditions: read-out: Activity; method in brief: as §1
# Chlamydia trachomatis [5] = assay: Antimicrobial activity against Chlamydia trachomatis serovar D infected in human HeLa cells assessed as decrease in relative inclusion forming units measured 44 to 48 hrs post infection by DAPI staining-based assay; format: functional, organism-based
# Chlamydia trachomatis [6] = assay: Drug uptake in Chlamydia trachomatis serovar LGV-L2 inclusion infected in human HeLa cells at 1 uM coadministered with 6-Amino-8-cyclopropyl-7-(naphthalen-1-ylmethyl)-5-oxo-N-phenyl-2,3-dihydro-5H-[1,3]thiazolo[3,2-a]pyridine 3-carboxamide after 48 hrs by laser confocal microscopy; format: ADME, organism-based
# Method in brief: (§3)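 Infected HeLa (LGV-L2, MOI 0.5) given 1 µM fluorescent analogue alone or with equimolar competitor, added together directly after infection and kept to end; fixed, anti-MOMP stained, confocal imaged with identical settings; fluorescence per inclusion divided by inclusion area in >40 inclusions; two-tailed t-test; ≥2 independent experiments.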
# Chlamydia trachomatis [7] = assay: Antimicrobial activity against Chlamydia trachomatis serovar LGV-L2 infected in human HeLa cells at 2.5 uM after 48 hrs; format: functional; method in brief: as §2
# Chlamydia trachomatis [8] = assay: Drug uptake in Chlamydia trachomatis serovar LGV-L2 inclusion infected in human HeLa cells at 1 uM after 48 hrs by laser confocal microscopy; format: ADME, organism-based
# Method in brief: (§4)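 HeLa on coverslips infected with LGV-L2 at MOI 0.5 in HBSS; after 60 min, fresh medium with fluorescent compound or BODIPY control (1 µM) added, left to 48 hpi; PBS-washed, 4% paraformaldehyde fixed, Triton-permeabilized, BSA-blocked, anti-MOMP/rhodamine stained; confocal imaging, 60× oil, Z-stack projections; ≥2 independent experiments.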
# Chlamydia trachomatis [9] = assay: Drug uptake in Chlamydia trachomatis serovar LGV-L2 inclusion infected in human HeLa cells at 1 uM coadministered with 8-Cyclopropyl-7-(naphthalen 1-ylmethyl)-5-oxo-N-(3-methylphenyl)-2,3-dihydro-5H-[1,3]thiazolo[3,2-a]pyridine-3-carboxamide after 48 hrs by laser confocal microscopy; format: ADME, organism-based; method in brief: as §3
# Chlamydia trachomatis [10] = assay: Antimicrobial activity against Chlamydia trachomatis serovar LGV-L2 infected in human HeLa cells measured 44 to 48 hrs post infection by DAPI staining-based assay; format: functional, organism-based
# [11] = 1-octanol-potassium phosphate buffer partition co-efficient, log P of the compound incubated overnight by shake-flask method; format: physicochemical
# Method in brief: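 Miniaturized shake-flask: 1-octanol pre-saturated with 0.1 M potassium phosphate pH 7.4 and buffer pre-saturated with octanol mixed 1:3 and 1:6; compound added from 10 mM DMSO stock; rotated overnight at rt, centrifuged 3500 rpm 30 min; each phase diluted in 60% acetonitrile with warfarin internal standard, quantified by UHPLC-MS/MS against 1-1000 nM external curve; ketoconazole control.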
# Chlamydia trachomatis [12] = assay: Antimicrobial activity against Chlamydia trachomatis serovar LGV-L2 infected in human HeLa cells at 10 uM measured 44 hrs post infection relative to control; format: functional
# Chlamydia trachomatis [13] = assay: Antimicrobial activity against Chlamydia trachomatis serovar A infected in human HeLa cells at 10 uM measured 44 hrs post infection relative to control; format: functional
# Chlamydia trachomatis [14] = assay: Antimicrobial activity against Chlamydia trachomatis serovar D infected in human HeLa cells at 10 uM measured 44 hrs post infection relative to control; format: functional
# [15] = 1-octanol-potassium phosphate buffer distribution co-efficient, log D of the compound incubated overnight at pH 7.4 by shake-flask method
# [16] = Effect on growth of Lactobacillus crispatus CCUG 27076A at 50 uM after 48 hrs
# Method in brief: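 L. crispatus CCUG 27076A in MRS broth at 37 °C, 5% CO2; overnight culture diluted 1:20 and grown 48 h with 50 µM compound or 1% DMSO.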
# Candida albicans = assay: Effect on growth of Candida albicans SC314 at 50 uM measured every 2 hrs by microscopy; format: organism-based; conditions: in vivo
# Method in brief: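 C. albicans SC314 grown overnight at 30 °C, diluted to OD600 0.05, grown to OD600 0.2, then compound added at 10 and 50 µM and grown to saturation; sampled every 2 h for microscopic yeast:hyphal ratio.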
# Escherichia coli = assay: Effect on growth of Escherichia coli MW100 at 50 uM incubated for 8 hrs measured every hour during incubation; format: organism-based; conditions: in vivo
# Method in brief: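 E. coli MW100 overnight LB cultures at 37 °C diluted to OD600 0.05 in LB with DMSO or 50 µM compound; grown 8 h with OD600 read hourly and visual inspection; triplicate.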
# [17] = Dissociation constant, pKa of the compound by UV-visible spectrophotometry; format: physicochemical
# Method in brief: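 Spectrophotometric titration: 2–5 µL of 10 mM DMSO stock in phosphate buffer with 20-50% (wt/wt) methanol cosolvent and ISA water; titrated pH 2-12 high to low under argon at 25 ± 1 °C, UV–vis spectra by D-PAS; electrode blank-calibrated pH 1.8-12.0 each run; precipitation monitored at 500 nm.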
# HeLa = assay: Drug uptake in human HeLa cells infected with Chlamydia trachomatis serovar LGV-L2 at 1 uM after 48 hrs by laser confocal microscopy; format: ADME, cell-based; method in brief: as §4
Compound,EC50 (Chlamydia trachomatis [3]),EC50 (Chlamydia trachomatis [5]),Drug uptake (Chlamydia trachomatis [8]),"viability at 48 h, 25 µM [1]",Activity (Chlamydia trachomatis [2]),"viability at 48 h, 10 µM [4]",other results
Cc1ccc(NC(=O)C2CSc3c(C4CC4)c(Cc4cccc(C)c4C)c(N)c(=O)n32)cc1 (stereo not given),281 nM,274 nM,–,102%,1 µM,101%,–
CC1=CC(C)=[N+]2C1=C(CCc1cc(=O)n3c(c1C1CC1)SCC3C(=O)Nc1cccc(C)c1)c1c(C)cc(C)n1[B-]2(F)F (stereo not given),–,–,Active,–,–,–,Drug uptake (Chlamydia trachomatis [6]): Not Active; Activity (Chlamydia trachomatis [7]): >95%; Drug uptake (Chlamydia trachomatis [9]): Not Active
Cc1ccc(NC(=O)C2CSc3c(C4CC4)c(Cc4ccc(Cl)cc4)c(N)c(=O)n32)cc1 (stereo not given),266 nM,270 nM,–,102%,2.5 µM,101%,–
CC1=CC(C)=[N+]2C1=C(C)c1c(C)cc(C)n1[B-]2(F)F,–,–,Not Active,–,–,–,Drug uptake (HeLa): Not Active

# The next lines start with results.
EC50 (Chlamydia trachomatis [3]),EC50 (Chlamydia trachomatis [5]),Drug uptake (Chlamydia trachomatis [8]),Compound,"viability at 48 h, 25 µM [1]",Activity (Chlamydia trachomatis [2]),"viability at 48 h, 10 µM [4]",other results
254 nM,–,–,O=C(Nc1ccccc1)c1csc2c(C3CC3)c(Cc3cccc4ccccc34)cc(=O)n12,73%,2.5 µM,87%,EC50 (Chlamydia trachomatis [10]): 1250 nM; logP [11]: 5; fold change (FC) (Chlamydia trachomatis [12]): >=10000; fold change (FC) (Chlamydia trachomatis [13]): >=10000; fold change (FC) (Chlamydia trachomatis [14]): >=10000
59 nM,58 nM,–,Nc1c(Cc2cccc3ccccc23)c(C2CC2)c2n(c1=O)C(C(=O)Nc1ccccc1)CS2 (stereo not given),98%,0.25 µM,101%,logD [15]: 4.3; Activity [16]: Non-toxic; Activity (Candida albicans): Non-toxic; Activity (Escherichia coli): Non-toxic; pKa [17]: 2.4
